Experimental findings from ChEMBL document CHEMBL2069211, “Busseihydroquinones A-D from the roots of Pentas bussei” (J Nat Prod, 2012) are described below.

The source made the active and inactive calls. No cut-off for these calls is given here.

Data set [1] can be described thus: Selectivity index, ratio of LD50 for human MCF7 cells to IC50 for chloroquine-sensitive Plasmodium falciparum D6. The following applies: read-out: Selectivity Index. It is filed as toxicity, cell-based. In a few lines:
(§1)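 The selectivity index is the MCF-7 LD50 (48 h PrestoBlue assay) divided by the P. falciparum IC50 (SYBR Green I assay) for the same strain.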

The next data set relates to Candida albicans. Nature of the data set: Antimicrobial activity against Candida albicans at 0.1 mg/disc incubated for 24 to 72 hrs by disc diffusion assay. In kind it is functional, organism-based. Summed up:
(§2)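 Paper discs loaded with sample are laid on seeded agar plates, in triplicate under sterile conditions. Incubation is at 37 °C for E. coli, S. aureus and C. albicans, and at 25 °C for A. niger. Streptomycin (bacteria) and nystatin (fungi) serve as standards at 0.1 mg/100 μL. Sample solvents serve as controls.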
A general note: In agar diffusion tests the substance spreads into inoculated agar from a disc or well.

Another data set concerns Staphylococcus aureus. Nature of the data set: Antimicrobial activity against Staphylococcus aureus at 0.1 mg/disc incubated for 24 to 72 hrs by disc diffusion assay. It is filed as functional, organism-based. In a few lines: as §2
Data set [2] has as its system Plasmodium falciparum. Nature of the data set: Antiplasmodial activity against chloroquine-sensitive Plasmodium falciparum D6 by SYBR green I-based assay. In kind it is functional, organism-based. Summed up: (§3)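 Drug susceptibility is measured with the SYBR Green I-based in vitro malaria assay. Chloroquine and mefloquine run alongside as reference drugs. IC50 is the mean of at least 3 independent experiments.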

Data set [3] can be described thus: Selectivity index, ratio of LD50 for human MCF7 cells to IC50 for chloroquine-resistant Plasmodium falciparum W2. It is filed as toxicity, cell-based. The following applies: read-out: Selectivity Index. In a few lines: as §1
The nature of data set [4]: Toxicity against human MCF7 cells incubated for 48 hrs by PrestoBlue cell viability reagent based assay. Particulars: read-out: LD50. Summed up:
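MCF-7 cells are grown in DMEM with 10% FBS, 2 mM L-glutamine and penicillin/streptomycin at 37 °C in 5% CO2. They are seeded for exponential growth and preincubated 24 h. Drug or DMSO vehicle (0.1% or 1.0% v/v) is then added for 48 h. PrestoBlue absorbance is read at 570 nm (600 nm reference). Viability is expressed as % of vehicle, six replicates, with repeated independent experiments.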

A further data set concerns Aspergillus niger. Nature of the data set: Antimicrobial activity against Aspergillus niger at 0.1 mg/disc incubated for 24 to 72 hrs by disc diffusion assay. In kind it is functional, organism-based. Summed up: as §2
In data set [5] the test system is Plasmodium falciparum. Nature of the data set: Antiplasmodial activity against chloroquine-resistant Plasmodium falciparum W2 by SYBR green I-based assay. It is filed as functional, organism-based. Summed up: as §3
Another data set has as its system Escherichia coli. Nature of the data set: Antimicrobial activity against Escherichia coli at 0.1 mg/disc incubated for 24 to 72 hrs by disc diffusion assay. In kind it is functional, organism-based. Summed up: as §2

For `COc1cc(C(=O)O)c(O)c2ccc3c(c12)C=C1/C(=C(\C)C=O)CCC1(C)O3` (racemic) [BUSSEIHYDROQUINONE D], the selectivity ratio in data set [1] is over 13.4; in data set [3], over 3.27. For the same compound, the “inhibition zone (IZ)” value with Candida albicans, in the data set with Staphylococcus aureus, with Aspergillus niger and with Escherichia coli was “inactive” in each case. Moreover, the figures for the IC50 in the data set with Plasmodium falciparum [2] and in the data set with Plasmodium falciparum [5] were 19.6 µM and 80.1 µM, respectively. For the same compound, in [4], the CC50 at 48 h was over 262 µM.

`COC(=O)c1cc(OC)c2cc(OC)c(OC)c(O)c2c1O` [BUSSEIHYDROQUINONE A]: the selectivity ratio in data set [1] stood at 8.44; in data set [3], 2.11. For the same compound, the “inhibition zone (IZ)” value in the data set on Candida albicans, in the data set on Staphylococcus aureus, in the data set with Aspergillus niger and in the data set with Escherichia coli was “inactive” in each case. Besides, the IC50 with Plasmodium falciparum [2] was determined as 36 µM; in the data set with Plasmodium falciparum [5], 144 µM. For the same compound, the CC50 at 48 h in [4] was determined as 304 µM.

`COc1cc(C(=O)O)c(O)c2ccc3c(c12)C=CC(C)(CCC=C(C)C)O3` (racemic) [BUSSEIHYDROQUINONE C]: the selectivity ratio in [1] was over 8.32; in [3], over 4.52. Further, the “inhibition zone (IZ)” value in the data set with Candida albicans, in the data set with Staphylococcus aureus, with Aspergillus niger and in the data set on Escherichia coli was “inactive” each time. Besides, the IC50 was determined as 32.6 µM in the data set on Plasmodium falciparum [2] and 60.1 µM in the data set on Plasmodium falciparum [5]. In data set [4], the CC50 at 48 h is over 272 µM.

For `OC(c1cc(C(F)(F)F)nc2c(C(F)(F)F)cccc12)C1CCCCN1` (stereo unspecified) [MEFLOQUINE], the IC50 with Plasmodium falciparum [2] is 0.029 µM.

For the compound `COc1cc(C(=O)O)c(O)c2ccc3c(c12)C=CC(C)(C)O3` [BUSSEIHYDROQUINONE B], the results for the selectivity ratio in [1] and in data set [3] were 13.4 and 2.96, respectively. Moreover, the “inhibition zone (IZ)” value in the data set on Candida albicans, in the data set with Staphylococcus aureus, with Aspergillus niger and in the data set on Escherichia coli was “inactive” each time. Also, the IC50 with Plasmodium falciparum [2] is 27.8 µM; in the data set on Plasmodium falciparum [5], 126 µM. Also, the CC50 at 48 h in data set [4] came out at 374 µM.

For the compound `COC(=O)c1cc(OC)c2cc(O)c3c(c2c1O)C=CC(C)(CCC=C(C)C)O3` (racemic), the selectivity ratio is 2.83 in data set [1] and 1.02 in data set [3]. Further, the “inhibition zone (IZ)” value in the data set on Candida albicans, with Staphylococcus aureus, in the data set with Aspergillus niger and with Escherichia coli was “inactive” in each case. Also, the results for the IC50 in the data set with Plasmodium falciparum [2] and in the data set on Plasmodium falciparum [5] were 30.6 µM and 85 µM, respectively. Moreover, the CC50 at 48 h in [4] is 86.4 µM.

The term IC50 denotes the point on the concentration scale where inhibition reaches its midpoint. Low readings indicate greater potency, high ones weaker potency.
